Data as given in paper PMC8649585 (Neoplasia (New York, N.Y.), 2021).
Read-outs that look alike come from different tables or passages of the source.

Tests used:
[1] = tested on: J82 cells; assay: Cell proliferation assay; format: cell-based
[2] = tested on: HEP3B cells; assay: Cell proliferation assay; format: cell-based, human; conditions: 72 h
Method in brief: (§1)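 Seeding was 5 × 10^3 cells per well in 96-well plates: HEP3B in DMEM, HUH7 and HEPG2 in RPMI1640, all with 10% FBS at 37 °C under 5% CO2. Cells received 10 doses of test compound in 3-fold serial dilution for 72 h. Viability was read by CellTiter-Glo luminescence.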

[3] = tested on: HEPG2 cells; assay: Cell proliferation assay; format: cell-based, human; conditions: FGFR4 overexpression, HCC
Method in brief: as §1

[4] = tested on: MDA-MB-453 cells; assay: Cell proliferation assay; format: cell-based
Method in brief: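 MDA-MB-453 cells (DMEM, 10% FBS, 37 °C, 5% CO2) were plated at 5 × 10^3 per well in 96-well plates. Test compound was added at 10 doses in 3-fold serial dilution for 72 h. Viability was read by CellTiter-Glo luminescence, and GI50 was derived from the dose-response curves.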

[5] = tested on: AN3-CA cells; assay: Cell proliferation assay; format: cell-based; conditions: 72 h
[6] = tested on: KMS-11 cells; assay: Cell proliferation assay; format: cell-based
[7] = tested on: HUH7 cells; assay: Cell proliferation assay; format: cell-based, human
Method in brief: as §1

[8] = tested on: HEP3B cells; assay: Invasion assay; format: cell-based, human; conditions: low concentrations
Method in brief: (§2)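 Cells (HUH7 in RPMI1640, HEP3B in DMEM) were serum-starved for 12 h. They were then seeded at 5.0 × 10^4 cells per chamber into 8 μm ECMatrix-coated transwell chambers (QCM collagen invasion kit). Test compound was added and chambers were incubated at 37 °C under 5% CO2. Invaded cells were stained with 0.005% crystal violet in PBS.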

[9] = target: FGFR4 WT (Homo sapiens, UniProt P22455); assay: Radiometric biochemical kinase assay
[10] = tested on: HEP3B cells; assay: Apoptosis assay; format: cell-based, human; conditions: 24 h
Method in brief: (§3)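 Cells (1 × 10^5) were treated with test compound for 24 h, then harvested and stained with Alexa Fluor 488 annexin V and propidium iodide per kit instructions, and analysed by flow cytometry. Culture: HEP3B and SK-HEP1 in DMEM, HUH7 in RPMI1640, each with 10% FBS and antibiotic-antimycotic, at 37 °C under 5% CO2.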

[11] = target: FGFR1 WT (Homo sapiens, UniProt P11362); assay: Radiometric biochemical kinase assay; conditions: ATP 10 µM
[12] = tested on: SK-HEP1 cells; assay: Soft agar anchorage-independent growth assay; format: cell-based; conditions: 5 µM, 3 weeks
Method in brief: (§4)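 The base layer was 0.5% agar in DMEM in 6-well plates. Cells were suspended in 2× DMEM with 0.7% agar (0.35% agar per legend) at 5 × 10^3 cells per well and overlaid with medium containing test compound. Plates were incubated for 3 weeks at 37 °C under 5% CO2. Colonies were stained with iodonitrotetrazolium chloride in PBS and imaged.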

[13] = tested on: HEP3B cells; assay: Scratch wound healing migration assay; format: cell-based, human; conditions: GNF-7 0.01 or 0.05 μM, SIJ1263 0.002 or 0.005 μM, PD173074 0.1 μM
[14] = tested on: HEP3B cells; assay: Soft agar anchorage-independent growth assay; format: cell-based, human; conditions: GNF-7 0.1 or 0.5 µM, SIJ1263 0.01 or 0.05 µM, 3 weeks
Method in brief: as §4

[15] = tested on: HUH7 cells; assay: Scratch wound healing migration assay; format: cell-based, human; conditions: GNF-7 0.01 or 0.05 μM, SIJ1263 0.002 or 0.005 μM, PD173074 0.1 μM, 36 h
[16] = target: FGFR2 N549H (Homo sapiens, UniProt P21802, N549H); assay: Radiometric biochemical kinase assay; conditions: ATP 10 µM
[17] = target: FGFR1 V561M (Homo sapiens, UniProt P11362, V561M); assay: Radiometric biochemical kinase assay; conditions: ATP 10 µM
[18] = tested on: phosphorylation of FGFR and downstream molecules (PLCγ, FRS2α, AKT, ERK1/2) in HEP3B cells; assay: Western blot of FGFR signaling; format: cell-based, human; conditions: dose-dependent
Method in brief: (§5)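 After SDS-PAGE, proteins were transferred to nitrocellulose and blocked in 5% milk in TBS-T. Rabbit antibodies (FGFR4, pFGFR, pERK, pFRS2α, pPLCγ, β-actin) were applied overnight at 4 °C, then secondary for 1 h. Detection was by ECL with densitometry.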

[19] = tested on: HUH7 cells; assay: Invasion assay; format: cell-based, human; conditions: low concentrations
Method in brief: as §2

[20] = tested on: SK-HEP1 cells; assay: Apoptosis assay; format: cell-based; conditions: 24 h
Method in brief: as §3

[21] = tested on: HEP3B cells; assay: Cell cycle analysis; format: cell-based, human; conditions: 18 h
Method in brief: (§6)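 Cells seeded at 1 × 10^5 on 60 mm plates and exposed to test compound for 18 h. They were then fixed in 70% ethanol and resuspended in PBS containing 50 μg/mL propidium iodide. DNA content was measured by flow cytometry to give the cell cycle phase distribution.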

[22] = tested on: HUH7 cells; assay: Apoptosis assay; format: cell-based, human; conditions: 24 h
Method in brief: as §3

[23] = tested on: SK-HEP1 cells; assay: Cell cycle analysis; format: cell-based; conditions: 18 h
[24] = tested on: HUH7 cells; assay: Cell cycle analysis; format: cell-based, human; conditions: 18 h
Method in brief: as §6

[25] = target: FGFR2 WT (Homo sapiens, UniProt P21802); assay: Radiometric biochemical kinase assay; conditions: ATP 10 µM
[26] = tested on: HUH7 cells; assay: Soft agar anchorage-independent growth assay; format: cell-based, human; conditions: GNF-7 0.1 or 0.5 µM, SIJ1263 0.01 or 0.05 µM, 3 weeks
Method in brief: as §4

[27] = tested on: phosphorylation of FGFR and downstream molecules (PLCγ, FRS2α, AKT, ERK1/2) in HUH7 cells; assay: Western blot of FGFR signaling; format: cell-based, human; conditions: dose-dependent
Method in brief: as §5

Sequence of FGFR4 WT (P22455 22-802): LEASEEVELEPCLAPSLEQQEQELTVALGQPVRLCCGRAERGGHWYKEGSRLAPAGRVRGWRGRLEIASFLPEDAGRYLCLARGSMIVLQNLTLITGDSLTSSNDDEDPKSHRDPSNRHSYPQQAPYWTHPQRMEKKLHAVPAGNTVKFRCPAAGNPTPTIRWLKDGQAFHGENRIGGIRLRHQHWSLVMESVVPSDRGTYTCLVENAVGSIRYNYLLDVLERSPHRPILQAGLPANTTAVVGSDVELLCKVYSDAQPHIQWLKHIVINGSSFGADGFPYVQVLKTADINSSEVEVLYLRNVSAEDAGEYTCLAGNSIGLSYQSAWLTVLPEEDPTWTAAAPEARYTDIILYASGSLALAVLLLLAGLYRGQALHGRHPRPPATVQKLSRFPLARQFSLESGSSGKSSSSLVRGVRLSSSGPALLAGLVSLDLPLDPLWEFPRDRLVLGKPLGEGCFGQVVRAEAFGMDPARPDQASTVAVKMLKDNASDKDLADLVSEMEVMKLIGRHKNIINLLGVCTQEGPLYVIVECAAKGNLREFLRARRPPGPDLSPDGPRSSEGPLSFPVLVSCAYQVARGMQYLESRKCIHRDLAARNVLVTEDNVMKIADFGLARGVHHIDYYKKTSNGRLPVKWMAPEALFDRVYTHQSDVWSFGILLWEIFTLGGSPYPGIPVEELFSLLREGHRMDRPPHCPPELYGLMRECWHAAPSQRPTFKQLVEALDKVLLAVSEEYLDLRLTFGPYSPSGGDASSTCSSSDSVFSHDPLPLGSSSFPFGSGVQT
Sequence of FGFR1 V561M (P11362 22-822 V561M): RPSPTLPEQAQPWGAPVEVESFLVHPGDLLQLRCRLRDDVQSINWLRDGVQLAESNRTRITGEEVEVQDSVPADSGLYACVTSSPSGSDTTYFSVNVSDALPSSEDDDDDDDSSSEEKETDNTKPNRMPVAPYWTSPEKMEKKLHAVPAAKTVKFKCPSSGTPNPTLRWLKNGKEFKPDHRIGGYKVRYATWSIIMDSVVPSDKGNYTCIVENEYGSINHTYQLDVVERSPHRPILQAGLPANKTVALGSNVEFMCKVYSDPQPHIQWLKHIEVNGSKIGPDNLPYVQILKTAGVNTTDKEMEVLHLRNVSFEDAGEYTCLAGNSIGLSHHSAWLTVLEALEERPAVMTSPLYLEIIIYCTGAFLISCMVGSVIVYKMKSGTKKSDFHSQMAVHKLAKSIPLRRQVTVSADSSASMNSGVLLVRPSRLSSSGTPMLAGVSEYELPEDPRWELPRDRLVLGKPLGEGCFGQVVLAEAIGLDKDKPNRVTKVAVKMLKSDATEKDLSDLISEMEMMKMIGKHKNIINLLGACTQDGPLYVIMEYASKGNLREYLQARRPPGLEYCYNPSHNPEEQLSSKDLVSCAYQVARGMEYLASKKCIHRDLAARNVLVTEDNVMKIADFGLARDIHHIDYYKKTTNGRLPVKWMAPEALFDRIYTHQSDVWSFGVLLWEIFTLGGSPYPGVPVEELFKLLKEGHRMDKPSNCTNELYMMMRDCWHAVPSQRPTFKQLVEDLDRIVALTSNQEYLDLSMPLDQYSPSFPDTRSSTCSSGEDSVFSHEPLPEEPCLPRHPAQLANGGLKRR
Sequence of FGFR2 N549H (P21802 22-821 N549H): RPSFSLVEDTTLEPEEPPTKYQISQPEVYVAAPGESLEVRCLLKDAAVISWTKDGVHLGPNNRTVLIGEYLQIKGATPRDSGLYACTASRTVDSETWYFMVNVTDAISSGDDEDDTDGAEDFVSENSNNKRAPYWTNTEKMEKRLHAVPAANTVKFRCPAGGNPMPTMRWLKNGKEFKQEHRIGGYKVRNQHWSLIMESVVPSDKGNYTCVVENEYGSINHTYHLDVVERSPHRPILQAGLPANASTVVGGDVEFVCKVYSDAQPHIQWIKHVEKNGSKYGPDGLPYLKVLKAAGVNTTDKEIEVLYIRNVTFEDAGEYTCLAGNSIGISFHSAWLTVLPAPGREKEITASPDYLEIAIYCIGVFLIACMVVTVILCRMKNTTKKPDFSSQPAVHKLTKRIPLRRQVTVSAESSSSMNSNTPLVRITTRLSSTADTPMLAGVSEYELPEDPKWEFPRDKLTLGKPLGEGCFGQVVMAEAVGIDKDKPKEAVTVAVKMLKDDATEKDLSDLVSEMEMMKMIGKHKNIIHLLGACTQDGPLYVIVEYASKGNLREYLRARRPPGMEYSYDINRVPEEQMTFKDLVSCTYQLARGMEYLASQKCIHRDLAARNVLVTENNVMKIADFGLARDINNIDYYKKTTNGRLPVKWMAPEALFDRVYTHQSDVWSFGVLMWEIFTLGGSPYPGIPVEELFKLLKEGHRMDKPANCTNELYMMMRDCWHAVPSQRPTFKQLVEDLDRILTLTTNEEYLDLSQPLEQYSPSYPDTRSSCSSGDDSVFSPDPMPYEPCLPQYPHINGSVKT
Sequence of FGFR2 WT (P21802 22-821): as the sequence (P21802 22-821 N549H) above, with H528N counted along it
Sequence of FGFR1 WT (P11362 22-822): as the sequence (P11362 22-822 V561M) above, with M540V counted along it

CCN1CCN(c2ccc(Nc3cc(N(C)C(=O)Nc4c(Cl)c(OC)cc(OC)c4Cl)ncn3)cc2)CC1 [BGJ398, 3-(2,6-dichloro-3,5-dimethoxy-phenyl)-1-{6-[4-(4-ethyl-piperazin-1-yl)-phenylamino]-pyrimidin-4-yl}-1-methyl-urea]
GI50 ([1]; Homo sapiens, J82, 72 h): 2840 ± 1570 nM | GI50 ([2]; Homo sapiens, Hep3B): 1370 ± 140 nM | GI50 ([3]; Homo sapiens, HepG2, 72 h): 5370 ± 1100 nM | GI50 ([4]; Homo sapiens, MDA-MB-453, 72 h): 2640 ± 280 nM | GI50 ([5]; Homo sapiens): 57 ± 10 nM | GI50 ([6]; Homo sapiens, KMS-11, 72 h): 143 ± 100 nM | GI50 ([7]; Homo sapiens, Huh-7, 72 h): 157 ± 120 nM

C=CC(=O)Nc1cccc(C)c1Nc1ncc2cc(-c3c(Cl)c(OC)cc(OC)c3Cl)ccc2n1 [BLU9931]
GI50 ([1]; Homo sapiens, J82, 72 h): 5870 ± 580 nM | GI50 ([2]; Homo sapiens, Hep3B): 4220 ± 1030 nM | GI50 ([4]; Homo sapiens, MDA-MB-453, 72 h): 2150 ± 380 nM | GI50 ([5]; Homo sapiens): 9200 ± 450 nM | GI50 ([6]; Homo sapiens, KMS-11, 72 h): 541 ± 10 nM | GI50 ([7]; Homo sapiens, Huh-7, 72 h): 715 ± 100 nM

Cc1ccc(Nc2ncc3c(n2)N(C)C(=O)N(c2cc(NC(=O)c4cccc(C(F)(F)F)c4)ccc2C)C3)cn1 [GNF-7]
effect on invasion [8]: remarkably attenuate invasion | IC50 ([9]; FGFR4 WT, radiometric, ATP 10 µM): 4 nM | IC50 ([9]; read-out: IC50 against FGFR4, wtFGFR4): 4.17 nM | GI50 ([1]; J82, FGFR3 K652E, urinary bladder, 72 h): 50 ± 10 nM | apoptosis induction [10]: inducing apoptosis | IC50 [11]: 11 nM | GI50 ([2]; HEP3B, FGFR4 overexpression, HCC): 373 ± 150 nM | block of colony formation [12]: 11% | wound healing (migration) [13]: substantially reduced | GI50 ([3]; 72 h): 366 ± 70 nM | suppression of colony-formation [14]: almost completely | wound healing (migration) [15]: substantially reduced | IC50 [16]: 7 nM | IC50 [17]: 7540 nM | GI50 ([4]; MDA-MB-453, FGFR4 overexpression, breast cancer, 72 h): 443 ± 70 nM | phosphorylation of FGFR and downstream signaling molecules [18]: inhibiting significantly phosphorylation | GI50 ([5]; FGFR2 N549K/K310R, endometrium): 17 nM | effect on invasion [19]: remarkably attenuate invasion | apoptosis induction [20]: little effects | cell cycle distribution [21]: induce G0/G1 phase cell cycle arrest with decrease in the S phase | apoptosis induction [22]: inducing apoptosis | induction of G0/G1 phase cell cycle arrest [23]: little effects | GI50 ([6]; KMS-11, FGFR3 Y373C, myeloma, 72 h): 15 nM | cell cycle distribution [24]: induce G0/G1 phase cell cycle arrest with decrease in the S phase | IC50 [25]: 20 nM | suppression of colony-formation [26]: almost completely | GI50 ([7]; HUH7, FGFR4 overexpression, HCC, 72 h): 60 ± 10 nM | phosphorylation of FGFR and downstream signaling molecules [27]: inhibiting significantly phosphorylation

CCN(CC)CCCCNc1ncc2cc(-c3cc(OC)cc(OC)c3)c(NC(=O)NC(C)(C)C)nc2n1 [PD173074]
effect on invasion [8]: little effect on invasion capability | IC50 [9]: 97 nM | GI50 ([1]; Homo sapiens, J82, 72 h): 975 ± 450 nM | GI50 ([2]; Homo sapiens, Hep3B): 2500 ± 490 nM | wound healing (migration) [13]: moderately reduced the wound healing | GI50 ([3]; 72 h): 13400 ± 3600 nM | GI50 ([3]; Homo sapiens, HepG2, 72 h): > 10000 nM | wound healing (migration) [15]: moderately reduced the wound healing | GI50 ([4]; Homo sapiens, MDA-MB-453, 72 h): > 10000 nM | GI50 ([5]; Homo sapiens): 973 ± 2550 nM | effect on invasion [19]: little effect on invasion capability | GI50 ([6]; Homo sapiens, KMS-11, 72 h): 64 ± 20 nM | GI50 ([7]; Homo sapiens, Huh-7, 72 h): 598 ± 240 nM

CNC(=O)c1cc(Oc2ccc(NC(=O)Nc3ccc(Cl)c(C(F)(F)F)c3)cc2)ccn1 [sorafenib]
GI50 ([2]; Homo sapiens, Hep3B): 5420 ± 1120 nM | GI50 ([3]; Homo sapiens, HepG2, 72 h): 8560 ± 1450 nM | GI50 ([7]; Homo sapiens, Huh-7, 72 h): 9590 ± 2060 nM
